# Source: PubChem
# UBC13 polyUb: human UBC13 polyubiquitination inhibition; P61088; UBC13 polyubiquitin chain formation, TR-FRET; inhibition, % at 20 µM; actives 0.47% (n = 330,000); AID 485273; in the data active = inhibition above about 45%, passing the limit was not always enough; inconclusive = no clear call, values can overlap the other calls
# Target sequence (P61088 whole entry, looked up): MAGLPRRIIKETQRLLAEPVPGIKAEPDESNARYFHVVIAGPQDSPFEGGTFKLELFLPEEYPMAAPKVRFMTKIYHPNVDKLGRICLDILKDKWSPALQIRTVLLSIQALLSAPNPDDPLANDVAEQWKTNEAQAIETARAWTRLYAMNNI
# ZTA counter: counter-screen for EBNA-1 inhibitors: inhibitors of Epstein-Barr virus ZTA; ZTA-DNA binding, fluorescence polarization; inhibition, % at 11 µM; actives 0.15% (n = 320,000); in the data active = inhibition above about 33%
# EBNA-1 inhibitor: blocks EBNA-1 binding to DNA. EBNA-1 DNA binding, fluorescence polarization. inhibition, % at 14.8 µM. actives 0.34% (n = 300,000). AID 1950; in the data active = inhibition above about 28%
# PREPL inhibitor: inhibits the human prolyl oligopeptidase-like enzyme. AID 2751. Q4J6C6. inhibition, % at 5.96 µM. actives 0.68% (n = 320,000). recombinant PREPL, fluorescence polarization activity-based probe; in the data active = inhibition above about 43%;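 also: 0% = enzyme with DMSO and 100% = wells lacking enzyme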
# Apaf-1 inh: blocks human Apaf-1 apoptosome activity; O14727; reconstituted apoptosome caspase-3 activity, DEVD-Rh110 fluorescence; inhibition, % at 20 µM; actives 0.71% (n = 330,000); AID 489030; active = inhibition of at least 40% at 20 µM;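 also: plate controls were DMSO wells for no effect and DEVD-CHO caspase inhibitor wells for full effect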
#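 System – cell-free apoptosome with Apaf-1, procaspase-3 and caspase-9 · Buffer or medium – pH 7.5 Hepes buffer with CHAPS, BSA, DTT · Also added – cytochrome c with DEVD-Rh110 · Times – 30 min compound preincubation, 50 min activation, room temperature · Technique – Rh110 fluorescence intensity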
# Casp3 UBC13 ctr: inhibits human caspase-3 in UBC13 counter-screen; shares compounds with UBC13 polyUb; Recombinant caspase-3, Caspase-Glo 3/7 luminescence, 60 min; inhibition, % at 20 µM; actives 4% (n = 1,400); AID 488856;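 active = mean inhibition across replicates above about 26%, limit read from the data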;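 also: plate controls were DMSO with caspase-3 for no effect and DMSO wells lacking enzyme for full effect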
# Target sequence (P42574 whole entry, looked up): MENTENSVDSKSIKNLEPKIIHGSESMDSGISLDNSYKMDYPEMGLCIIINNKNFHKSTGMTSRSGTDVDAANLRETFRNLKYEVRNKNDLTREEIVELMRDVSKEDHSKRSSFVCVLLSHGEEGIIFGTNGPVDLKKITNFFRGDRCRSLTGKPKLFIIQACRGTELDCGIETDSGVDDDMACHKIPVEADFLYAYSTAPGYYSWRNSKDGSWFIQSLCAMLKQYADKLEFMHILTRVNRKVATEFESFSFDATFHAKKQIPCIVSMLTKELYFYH
# UBC13 conf: human UBC13 polyubiquitin inhibition, confirmed; UBC13 polyubiquitination, TR-FRET, biochemical; actives 68% (n = 1,400); inhibition, % at 10 µM; AID 488859; shares compounds with UBC13 polyUb; in the data active = inhibition above about 45%; inconclusive = no clear call, values can overlap the other calls
# Starred values were filed as active, the others as inactive; u = inconclusive; x = no result shown. An excerpt weighted towards active compounds, which were near 1.7% of everything screened.
SMILES,UBC13 polyUb,ZTA counter,EBNA-1 inhibitor,PREPL inhibitor,Apaf-1 inh,Casp3 UBC13 ctr,UBC13 conf
CCOc1cc2c(C#N)c(N3CCNCC3)nc(N)c2c(N)n1,63*,9,0,31,21,24,105*
O=C(CC1SC(N2CCCCC2)=NC1=O)Nc1cccc(C(=O)NCc2ccccc2)c1 (stereo not given),-5,x,x,2,1,x,x
O=C1N=C(N2CCC(Cc3ccccc3)CC2)S/C1=C/c1cn[nH]c1-c1ccccc1,-6,0,5,-34,10,x,x
O=C(COc1ccccc1)N1CCN(C(=O)c2ccco2)CC1,-5,-5,1,21,-10,x,x
CC(Nc1nc(-c2ccc(F)cc2)cs1)c1nc2cc(Cl)c(N3CCCCC3)cc2n1CCCO (stereo not given),-1,4,11,17,9,x,x
CCCCc1ccc(/C=C(\C#N)C(N)=S)s1,53*,x,x,x,19,1,59*
Cc1ccccc1C(=O)N1CCN(c2ccc(NC(=S)NC(=O)c3cccs3)cc2)CC1,86*,-2,-10,23,1,2,85*
CCCCNC(=S)N=Nc1c(O)[nH]c2ccccc12,85*,-11,2,7,4,2,102*
C#CCOCCOCCOCCNc1nc(N2CCN(C(=O)Cn3cc(CCCCN)nn3)CC2)nc(N2CCN(C(=O)Cn3cc(CCCCN)nn3)CC2)n1,26,-18,-11,7,11,x,x
CCC(=O)NCc1csc(-c2cccs2)n1,1,-2,-6,1,-7,x,x
Cc1ccc(N2CCOCC2)c2c1C(=O)c1ccccc1C2=O,-120,8,-1,10,-1,x,x
Cc1c(C(=O)NCCN(C)C)oc2ccc(S(=O)(=O)N3CCC4(CC3)OCCO4)cc12,2,17,1,-2,6,x,x
CC(=O)Nc1ccc(NC(=O)c2nc(S(=O)(=O)Cc3ccccc3)ncc2Cl)cc1,47*,-9,7,-3,5,-4,45*
Cc1ccc(CNC(=O)CSc2nc3ccsc3c(=O)n2Cc2ccc(C(=O)O)cc2)cc1,56*,6,2,10,4,6,64*
Cc1ccc(NC(=O)CC2SC(=Nc3ccc(O)cc3)NC2=O)cc1 (stereo not given),-1,20,12,-1,10,x,x
COC(=O)c1c(NC(=S)NN2CCN(C)CC2)sc2c1CCC(C)C2 (stereo not given),62*,1,-1,10,36,4,91*
CN(C)CCCN(C(=O)c1ccc([N+](=O)[O-])s1)c1nc2cc3c(cc2s1)OCCO3,10,-10,1,5,17,x,x
OCC[C@@H]1C[C@@H](O)[C@H](O)[C@]2(Cc3ccccc3CO2)O1,-7,7,-1,9,-2,x,x
CCC(C)N(CCNC(=O)c1ccc2c(c1)NC(=O)c1ccccc1S2)C1CCCCC1 (stereo not given),52*,2,4,14,15,-2,70*
C#CCOCCOCCOCCNc1nc(N2CCN(C(=O)[C@H](Cc3ccc(O)cc3)n3cc([C@@H](N)C(C)CC)nn3)CC2)nc(N2CCN(C(=O)[C@H](CCCCN)n3cc([C@@H](N)CC(C)C)nn3)CC2)n1 (stereo not given in full),58*,-5,-1,21,20,-2,50*
Cn1c(SCC(=O)NCc2ccccc2)ncc(C(=O)Nc2ccccc2)c1=O,63*,-8,-7,7,6,96*,62*
CCC(=O)NC(c1cc(Cl)c2ccccc2c1O)C1CC1 (stereo not given),84*,2,x,-1,9,-1,72*
C=CCc1ccccc1OCC(O)CN1CCN(CCN2C(=O)c3cccc4cccc(c34)C2=O)CC1 (stereo not given),59*,-9,2,10,18,-4,97*
COc1cccc(CN(C)C(=O)c2cc(S(=O)(=O)NCc3ccccc3)ccc2C)c1OC,10,6,-2,5,29,x,x
O=C(O)c1ccccc1C(=O)N1CCN(Cc2ccc3c(c2)OCO3)CC1,4,x,x,x,7,x,x
SMILES,UBC13 polyUb,ZTA counter,EBNA-1 inhibitor,PREPL inhibitor,Apaf-1 inh,Casp3 UBC13 ctr,UBC13 conf
CC1(C)Cc2c(sc(NC(=O)C(=O)NCCCN3CCOCC3)c2C(N)=O)CO1,83*,4,-1,-3,-3,0,106*
CC(=O)c1ccc(OCC(O)CN2CCN(CCN3C(=O)c4cccc5cccc(c45)C3=O)CC2)cc1 (stereo not given),96*,13,6,3,4,-2,103*
COc1ccc(C(=O)Nn2c(SCC(=O)NCc3ccco3)nc3ccccc3c2=O)cc1,71*,-31,-5,-6,0,25,74*
CCn1c(=O)cc(SCC(=O)NCCCN2CCN(c3ccc(F)cc3)CC2)c2ccccc21,92*,-11,-6,12,-3,0,u
O=C(CSCc1ccc([N+](=O)[O-])cc1)N/N=C/c1ccncc1,68*,4,10,-6,-4,-5,75*
Cc1ccc(S(=O)(=O)c2cn(CC(=O)Nc3ccccc3)c3ccc(F)cc3c2=O)cc1,3,0,-11,30,1,x,x
COc1ccnc2c1c(=O)n(Cc1ccc(F)cc1)c(=O)n2C,57*,2,8,-13,-11,0,67*
N#CCC(=N)N1CCN(c2ccccc2)CC1,-2,2,4,21,8,x,x
O=C1NC2(CCCCCC2)N=C1c1ccc(Br)cc1,49*,6,-3,-9,6,-3,u
CCC(C)Sc1ccc(-c2nc3ccccn3c2NCc2ccccc2)cc1OC (stereo not given),22,x,x,16,36,x,x
C=CCn1c(-c2ccc(Cl)cc2)cnc1SC(C)C(N)=O (stereo not given),10,-7,-1,-7,-2,x,x
COc1ccc(C(=O)COC(=O)c2ccccc2C(=O)N(C)c2ccccc2)c(OC)c1,-6,-4,-12,4,27,x,x
CC(=O)n1cc([C@H]2C=C(C(=O)Nc3ccccc3)O[C@@H](OCc3ccc(CO)cc3)C2)c2ccccc21,64*,17,2,5,24,7,58*
CCCC(C(=O)NC(C)(C)C)N(C(=O)c1snc(C(N)=O)c1N)c1ccc2c(c1)OCCO2 (stereo not given),65*,-3,-2,0,-2,-3,86*
COc1cccc(CN2C(=O)c3ccccc3S2(=O)=O)c1,4,4,-7,-1,6,x,x
O=[N+]([O-])c1ccc2[nH]c(O)c(N=NC(=S)NCC3CCCO3)c2c1 (stereo not given),91*,-10,2,9,-17,4,94*
